In ChEMBL document CHEMBL1125681, “Specific anti-HIV-1 "acyclonucleosides" which cannot be phosphorylated: synthesis of some deoxy analogues of 1-[(2-hydroxyethoxy)methyl]-6-(phenylthio)thymine” (J Med Chem, 1991):

Tested on: MT4
Assay: Concentration of compound required to reduce the viability of mock infected MT-4 cells against HIV-1 by 50%
Assay type: functional
Details: Homo sapiens
Outline: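 Mock-infected MT-4 cells were exposed to the compound, and viability was measured. CC50 is the concentration that lowers the viability of these uninfected cells by 50%. Values are means (± standard deviation or range) from at least two separate experiments.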
`Cc1c(Sc2ccccc2)n(COCCN=[N+]=[N-])c(=O)[nH]c1=O` showed a CC50 of 186 µM.
Compound `CCOCn1c(Sc2ccccc2)c(C)c(=O)[nH]c1=O` has a CC50 of 231 µM.
`CCOCn1c(Sc2ccccc2)c(CC)c(=O)[nH]c1=O` showed a CC50 of 161 µM.
With `CCc1c(Sc2ccccc2)n(COCc2ccccc2)c(=O)[nH]c1=O` the CC50 was 34 µM.
`Cc1c(Sc2ccccc2)n(COCCOCc2ccccc2)c(=O)[nH]c1=O` gave a CC50 of 45 µM.
With `COCCOCn1c(Sc2ccccc2)c(C)c(=O)[nH]c1=O` the CC50 was 299 µM.
With `Cc1c(Sc2ccccc2)n(COCCO)c(=O)[nH]c1=O` [HEPT] the CC50 was > 500 µM.
Compound `Cc1c(Sc2ccccc2)n(COCCF)c(=O)[nH]c1=O` has a CC50 of 209 µM.
With `Cc1c(Sc2ccccc2)n(COCc2ccccc2)c(=O)[nH]c1=O` the CC50 was 95 µM.
`Cc1c(Sc2ccccc2)n(COCCCl)c(=O)[nH]c1=O` gave a CC50 of 196 µM.

Tested on: not listed separately
Assay: CC50/EC50 ratio expressed as selectivity index(SI)
Assay type: functional
Details: not given
Outline: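 Ratio of two MT-4 values from this work. CC50 is the concentration that reduces the viability of mock-infected MT-4 cells by 50%. EC50 is the concentration giving 50% protection of HIV-1-infected MT-4 cells against virus cytopathic effect. Both are means (± standard deviation or range) of at least two separate experiments.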
Work on `Cc1c(Sc2ccccc2)n(COCCN=[N+]=[N-])c(=O)[nH]c1=O` yielded a Ratio of 32.
With `CCOCn1c(Sc2ccccc2)c(C)c(=O)[nH]c1=O` the Ratio was 700.
`CCOCn1c(Sc2ccccc2)c(CC)c(=O)[nH]c1=O` showed a Ratio of 8500.
Work on `Cc1cn([C@H]2C[C@H](N=[N+]=[N-])[C@@H](CO)O2)c(=O)[nH]c1=O` [ZIDOVUDINE] yielded a Ratio of 2600.
Work on `CCc1c(Sc2ccccc2)n(COCc2ccccc2)c(=O)[nH]c1=O` yielded a Ratio of 5800.
With `Cc1c(Sc2ccccc2)n(COCCOCc2ccccc2)c(=O)[nH]c1=O` the Ratio was < 2.3.
Compound `COCCOCn1c(Sc2ccccc2)c(C)c(=O)[nH]c1=O` has a Ratio of 34.
For `Cc1c(Sc2ccccc2)n(COCCO)c(=O)[nH]c1=O` [HEPT], the Ratio was > 77.
`Cc1c(Sc2ccccc2)n(COCCF)c(=O)[nH]c1=O` showed a Ratio of 190.
`Cc1c(Sc2ccccc2)n(COCc2ccccc2)c(=O)[nH]c1=O` showed a Ratio of 1080.
`Cc1c(Sc2ccccc2)n(COCCCl)c(=O)[nH]c1=O` gave a Ratio of 131.

Tested on: MT4
Assay: Concentration of compound required to achieve 50% protection of MT-4 cells against HIV-1 virus induced cytopathic effect
Assay type: functional, cell-based
Details: Homo sapiens
Outline: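 HIV-1-infected MT-4 cells, scored for protection against virus-induced cytopathic effect. EC50 is the concentration protecting 50% of cells, given as the mean (± standard deviation or range) of at least two separate experiments.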
`Cc1c(Sc2ccccc2)n(COCCN=[N+]=[N-])c(=O)[nH]c1=O` gave an EC50 of 5.8 µM.
In the case of `CCOCn1c(Sc2ccccc2)c(C)c(=O)[nH]c1=O`, the EC50 is reported as 0.33 µM.
Compound `CCOCn1c(Sc2ccccc2)c(CC)c(=O)[nH]c1=O` has an EC50 of 0.019 µM.
Compound `Cc1cn([C@H]2C[C@H](N=[N+]=[N-])[C@@H](CO)O2)c(=O)[nH]c1=O` [ZIDOVUDINE] has an EC50 of 0.003 µM.
`CCc1c(Sc2ccccc2)n(COCc2ccccc2)c(=O)[nH]c1=O` gave an EC50 of 0.0059 µM.
With `Cc1c(Sc2ccccc2)n(COCCOCc2ccccc2)c(=O)[nH]c1=O` the EC50 was > 20 µM.
`COCCOCn1c(Sc2ccccc2)c(C)c(=O)[nH]c1=O` gave an EC50 of 8.7 µM.
Work on `CCc1c(Sc2ccccc2)n(COCCO)c(=O)[nH]c1=O` yielded an EC50 of 0.12 µM.
`Cc1c(Sc2ccccc2)n(COCCO)c(=O)[nH]c1=O` [HEPT] gave an EC50 of 6.5 µM.
`Cc1c(Sc2ccccc2)n(COCCF)c(=O)[nH]c1=O` gave an EC50 of 1.1 µM.
In the case of `Cc1c(Sc2ccccc2)n(COCc2ccccc2)c(=O)[nH]c1=O`, the EC50 is reported as 0.088 µM.
Compound `Cc1c(Sc2ccccc2)n(COCCCl)c(=O)[nH]c1=O` has an EC50 of 1.5 µM.
